Experimental data reported in ChEMBL document CHEMBL3616442, “Unconventional Knoevenagel-type indoles: Synthesis and cell-based studies for the identification of pro-apoptotic agents” (Eur J Med Chem, 2015).

Tests used:
HepG2 = assay: Cytotoxicity against human HepG2 cells after 96 hrs by MTT assay; format: functional, cell-based; conditions: HepG2, 96 h
In short: (§1)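 ATCC cell lines, mycoplasma-free by Hoechst staining. Haematological lines in RPMI-1640, solid-tumour and normal fibroblast lines in their own media, all with 10% FCS and antibiotics, at 37 °C in 5% CO₂. Compounds added as serial dilutions from a 100 mM DMSO stock diluted in medium. Viability by MTT after 96 h at 37 °C. Mean ± SD of three independent determinations.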

[1] = Cytotoxicity against human CRL7065 cells after 96 hrs by MTT assay; format: cell-based; conditions: CRL-7065, 96 h; in short: as §1
MT4 = assay: Antiproliferative activity against human MT4 cells after 96 hrs by MTT assay; format: functional, cell-based; conditions: MT4, 96 h
In short: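 Exponentially growing MT-4 cells (CD4+ human T-cells carrying integrated HTLV-1 genome), seeded at 1×10^5 cells/mL in RPMI-1640 with 10% FCS and antibiotics. Serial dilutions of compound (DMSO stock 100 mM, diluted in medium), 37 °C, 5% CO₂, 96 h. Viability read by MTT. 50% inhibition versus untreated controls by linear regression. Mean ± SD of three independent determinations.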

[2] = Cytotoxicity against human SKMES1 cells after 96 hrs by MTT assay; format: functional, cell-based; conditions: SK-MES-1, 96 h; in short: as §1
MRC5 = assay: Cytotoxicity against human MRC5 cells after 96 hrs by MTT assay; format: cell-based; conditions: MRC5, 96 h; in short: as §1
CCRF-CEM = assay: Cytotoxicity against human CCRF-CEM cells after 96 hrs by MTT assay; format: functional, cell-based; in short: as §1
DU-145 = assay: Cytotoxicity against human DU145 cells after 96 hrs by MTT assay; format: functional, cell-based; conditions: DU-145, 96 h; in short: as §1
SK-MEL-28 = assay: Cytotoxicity against human SK-MEL-28 cells after 96 hrs by MTT assay; format: functional, cell-based; conditions: SK-MEL-28, 96 h; in short: as §1
WIL2-NS = assay: Cytotoxicity against human WIL2-NS cells after 96 hrs by MTT assay; format: functional, cell-based; in short: as §1
MCF7 = assay: Cytotoxicity against human MCF7 cells after 96 hrs by MTT assay; format: functional, cell-based; conditions: MCF7, 96 h; in short: as §1
CCRF-SB = assay: Cytotoxicity against human CCRF-SB cells after 96 hrs by MTT assay; format: functional, cell-based; in short: as §1

O=C(/C(=C\c1c(-c2ccccc2)[nH]c2ccccc12)C(=O)C(F)(F)F)c1ccco1
EC50 (HepG2): 16 µM | EC50 [1]: 8.1 µM | EC50 (MT4): 0.8 µM | EC50 [2]: 27 µM | EC50 (MRC5): 12 µM | EC50 (CCRF-CEM): 1.9 µM | EC50 (DU-145): 9.2 µM | EC50 (SK-MEL-28): 33 µM | EC50 (WIL2-NS): 2.3 µM | EC50 (MCF7): 10 µM | EC50 (CCRF-SB): 1.8 µM

Cc1[nH]c2ccccc2c1/C=C(\C#N)S(C)(=O)=O
EC50 (MT4): > 100 µM

Cn1cc(/C=C(\C#N)S(=O)(=O)c2ccccc2)c2ccccc21
EC50 (MT4): > 100 µM

Cc1[nH]c2ccccc2c1C=C(C#N)C#N
EC50 (MT4): 56 µM

CC(=O)C(=Cc1c(-c2ccccc2)[nH]c2ccccc12)C(C)=O
EC50 (MT4): 1.5 µM

CCOC(=O)/C(=C/c1c(-c2ccccc2)[nH]c2ccccc12)C(=O)c1ccc([N+](=O)[O-])cc1
EC50 (HepG2): 28 µM | EC50 [1]: > 100 µM | EC50 (MT4): 1.5 µM | EC50 [2]: 19 µM | EC50 (MRC5): > 100 µM | EC50 (CCRF-CEM): 1.8 µM | EC50 (DU-145): 11 µM | EC50 (SK-MEL-28): > 100 µM | EC50 (WIL2-NS): 2.4 µM | EC50 (MCF7): 40 µM | EC50 (CCRF-SB): 2.2 µM

O=C(C(=Cc1c(-c2ccccc2)[nH]c2ccccc12)C(=O)c1ccccc1)c1ccccc1
EC50 (HepG2): > 100 µM | EC50 [1]: > 100 µM | EC50 (MT4): 8.9 µM | EC50 [2]: > 100 µM | EC50 (MRC5): > 100 µM | EC50 (CCRF-CEM): 12 µM | EC50 (DU-145): > 100 µM | EC50 (SK-MEL-28): > 100 µM | EC50 (WIL2-NS): 72 µM | EC50 (MCF7): > 100 µM | EC50 (CCRF-SB): 12 µM

N#C/C(=C\c1c(-c2ccccc2)[nH]c2ccccc12)C(N)=O
EC50 (MT4): 6 µM

COc1cccc2c1C(=O)c1c(O)c3c(c(O)c1C2=O)C[C@@](O)(C(=O)CO)C[C@@H]3O[C@H]1C[C@H](N)[C@H](O)[C@H](C)O1 [DOXORUBICIN]
EC50 (HepG2): 0.3 µM | EC50 [1]: 0.9 µM | EC50 (MT4): 0.03 µM | EC50 [2]: 0.1 µM | EC50 (MRC5): 0.3 µM | EC50 (CCRF-CEM): 0.02 µM | EC50 (DU-145): 0.2 µM | EC50 (SK-MEL-28): 0.7 µM | EC50 (WIL2-NS): 0.04 µM | EC50 (MCF7): 0.3 µM | EC50 (CCRF-SB): 0.01 µM

CC(=O)/C(=C/c1c(-c2ccccc2)[nH]c2ccccc12)C(=O)c1ccccc1
EC50 (HepG2): 79 µM | EC50 [1]: > 100 µM | EC50 (MT4): 2 µM | EC50 [2]: > 100 µM | EC50 (MRC5): > 100 µM | EC50 (CCRF-CEM): 8.1 µM | EC50 (DU-145): > 100 µM | EC50 (SK-MEL-28): > 100 µM | EC50 (WIL2-NS): 12 µM | EC50 (MCF7): > 100 µM | EC50 (CCRF-SB): 11 µM

N#C/C(=C\c1c(-c2ccccc2)[nH]c2ccccc12)C(=O)Nc1ccc(Cl)cc1
EC50 (MT4): 1.7 µM

Cc1ccc(S(=O)(=O)/C(C#N)=C/c2c(-c3ccccc3)[nH]c3ccccc23)cc1
EC50 (MT4): 0.4 µM

Cc1[nH]c2ccccc2c1/C=C(\C#N)S(=O)(=O)c1ccccc1
EC50 (MT4): > 100 µM

CCOC(=O)/C(=C/c1c(-c2ccccc2)[nH]c2ccccc12)C(=O)c1ccccc1
EC50 (HepG2): 31 µM | EC50 [1]: > 100 µM | EC50 (MT4): 7 µM | EC50 [2]: > 100 µM | EC50 (MRC5): > 100 µM | EC50 (CCRF-CEM): 8 µM | EC50 (DU-145): 68 µM | EC50 (SK-MEL-28): > 100 µM | EC50 (WIL2-NS): 12 µM | EC50 (MCF7): 43 µM | EC50 (CCRF-SB): 9.6 µM

CCOC(=O)/C(=C\c1c(-c2ccccc2)[nH]c2ccccc12)C(C)=O
EC50 (HepG2): 19 µM | EC50 [1]: 83 µM | EC50 (MT4): 0.6 µM | EC50 [2]: 23 µM | EC50 (MRC5): 31 µM | EC50 (CCRF-CEM): 1.4 µM | EC50 (DU-145): 11 µM | EC50 (SK-MEL-28): 30 µM | EC50 (WIL2-NS): 2.7 µM | EC50 (MCF7): 32 µM | EC50 (CCRF-SB): 1.6 µM

CS(=O)(=O)/C(C#N)=C/c1c[nH]c2ccccc12
EC50 (MT4): > 100 µM

CCOC(=O)/C(=C/c1c[nH]c2ccccc12)C(=O)c1ccccc1
EC50 (MT4): > 100 µM

N#CC(C#N)=Cc1c[nH]c2ccccc12
EC50 (MT4): 36 µM

CC(C)(C)C(=O)/C(C#N)=C/c1c(-c2ccccc2)[nH]c2ccccc12
EC50 (MT4): 0.5 µM

COCCOC(=O)/C(C#N)=C/c1c(-c2ccccc2)[nH]c2ccccc12
EC50 (HepG2): 85 µM | EC50 [1]: 76 µM | EC50 (MT4): 1.2 µM | EC50 [2]: 5 µM | EC50 (MRC5): > 100 µM | EC50 (CCRF-CEM): 1.6 µM | EC50 (DU-145): 4.2 µM | EC50 (SK-MEL-28): 9.3 µM | EC50 (WIL2-NS): 2.2 µM | EC50 (MCF7): 12 µM | EC50 (CCRF-SB): 2.2 µM

N#C/C(=C\c1c[nH]c2ccccc12)S(=O)(=O)c1ccccc1
EC50 (MT4): > 100 µM

COC(=O)/C(=C\c1c[nH]c2ccccc12)S(=O)(=O)c1ccccc1
EC50 (MT4): > 100 µM

N#C/C(=C\c1c(-c2ccccc2)[nH]c2ccccc12)C(=O)N1CCCCC1
EC50 (MT4): 9.6 µM

CCOC(=O)/C(=C/c1c[nH]c2ccccc12)C(=O)c1ccc([N+](=O)[O-])cc1
EC50 (MT4): 100 µM

CC(=O)/C(=C\c1c(-c2ccccc2)[nH]c2ccccc12)S(=O)(=O)c1ccc(Cl)cc1
EC50 (MT4): > 100 µM

CC(C)OP(=O)(OC(C)C)/C(C#N)=C/c1c(-c2ccccc2)[nH]c2ccccc12
EC50 (MT4): 11 µM

Cn1cc(/C=C(\C#N)S(C)(=O)=O)c2ccccc21
EC50 (MT4): > 100 µM

CCOP(=O)(OCC)/C(C#N)=C/c1c[nH]c2ccccc12
EC50 (MT4): 80 µM

CCOC(=O)/C(=C/c1c(-c2ccccc2)[nH]c2ccccc12)C(=O)c1ccc(Cl)cc1
EC50 (MT4): 9 µM

CCOC(=O)/C(C#N)=C/c1c(-c2ccccc2)[nH]c2ccccc12
EC50 (MT4): 1.7 µM

COC(=O)/C(=C\c1c(-c2ccccc2)[nH]c2ccccc12)S(=O)(=O)c1ccccc1
EC50 (MT4): 1 µM

N#C/C(=C\c1c(-c2ccccc2)[nH]c2ccccc12)C(=O)c1ccc(Cl)cc1
EC50 (HepG2): 37 µM | EC50 [1]: 7.4 µM | EC50 (MT4): 0.4 µM | EC50 [2]: 19 µM | EC50 (MRC5): 14 µM | EC50 (CCRF-CEM): 1.1 µM | EC50 (DU-145): 11 µM | EC50 (SK-MEL-28): 15 µM | EC50 (WIL2-NS): 4.5 µM | EC50 (MCF7): 28 µM | EC50 (CCRF-SB): 0.6 µM
